Experimental data from ChEMBL document CHEMBL1157145, “Cytotoxic activity of proflavine diureas: synthesis, antitumor, evaluation and DNA binding properties of 1',1''-(acridin-3,6-diyl)-3',3''-dialkyldiureas” (Bioorg Med Chem, 2008).
Activity calls are given as the source filed them. No cut-off for these calls is given here.

Columns and labels:
DNA [1] = experiment: Binding affinity to calf thymus DNA at 4 uM by fluorescence spectrophotometric titration; type: nucleic-acid assay; settings: Bos taurus
Method in brief: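 ctDNA sonicated in TE buffer, concentration taken from A260 and given in base pairs. Compound (4 µM) in 0.01 M Tris, pH 7.4, 25 °C titrated with ctDNA (0–55 µM bp) until spectra stopped changing. Excitation 424 nm, slit widths 10 nm; binding constant derived from the change in emission.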

HCT-116 [2] = experiment: Cell cycle arrest in human HCT116 cells assessed as accumulation at G2/M phase at 10 uM after 48 hrs; type: functional
Method in brief: (§1)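 Cells seeded at 8 · 10^5 per 60 mm dish, allowed to settle 24 h (37 °C, 5% CO2), then exposed to the drug for 24 or 48 h. Adherent plus floating cells (5 · 10^5) were fixed in cold 70% ethanol at −20 °C overnight, treated with RNase A (100 µg/mL) and stained with propidium iodide (20 µg/mL) in Vindelov's solution for 30 min at RT. Flow cytometry used 488 nm excitation, FL-2 at 585 ± 21 nm, and histograms were modelled for G0/G1, S and G2/M fractions.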

DNA [3] = experiment: Binding affinity to calf thymus DNA at 50 uM by circular dichroism spectrophotometric titration; type: nucleic-acid assay; settings: Bos taurus
HeLa [4] = experiment: Cytotoxicity against human HeLa cells after 48 hrs by MTT assay; type: functional, cell-based
HeLa [5] = experiment: Cytotoxicity against human HeLa cells after 72 hrs by MTT assay; type: functional, cell-based
HCT-116 [6] = experiment: Cytotoxicity against human HCT116 cells after 48 hrs by MTT assay; type: functional, cell-based; settings: HCT-116, 48 h
HCT-116 [7] = experiment: Cytotoxicity against human HCT116 cells after 72 hrs by MTT assay; type: functional, cell-based; settings: Homo sapiens, HCT-116, 72 h
HeLa [8] = experiment: Antiproliferative activity against human HeLa cells assessed as increase of floating cells in total cell population at 24 uM after 24 hrs; type: functional
Method in brief: (§2)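 Cells seeded (8 · 10^5 per 60 mm dish), allowed to settle 24 h at 37 °C, 5% CO2, then treated with a single concentration for 24 or 48 h. Adherent and floating cells counted by Coulter counter. Total cell number given as % of untreated control; floating cells as % of total cell number.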

HeLa [9] = experiment: Antiproliferative activity against human HeLa cells assessed as decrease in total cell population at 24 uM after 24 hrs; type: functional; design: scale not given: the % may be the effect or the level left; method in brief: as §2
HCT-116 [10] = experiment: Antiproliferative activity against human HCT116 cells assessed as increase of floating cells in total cell population at 10 uM after 24 hrs; type: functional; method in brief: as §2
HCT-116 [11] = experiment: Antiproliferative activity against human HCT116 cells assessed as decrease in total cell population at 10 uM after 24 hrs; type: functional; design: scale not given: the % may be the effect or the level left; method in brief: as §2
HCT-116 [12] = experiment: Antiproliferative activity against human HCT116 cells assessed as increase of floating cells in total cell population at 10 uM after 48 hrs; type: functional; method in brief: as §2
HCT-116 [13] = experiment: Antiproliferative activity against human HCT116 cells assessed as decrease in total cell population at 10 uM after 48 hrs; type: functional; design: scale not given: the % may be the effect or the level left; method in brief: as §2
HeLa [14] = experiment: Induction of apoptosis in human HeLa cells at 24 uM after 24 hrs; type: functional
Method in brief: (§3)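 After 24 or 48 h of drug exposure, all cells were collected, combining trypsinised adherent cells with floating cells from the medium. Cells (1 × 10^6) were fixed in cold 70% ethanol overnight at −20 °C and stained with DAPI (10 µg/mL) for 30 min in the dark at RT. Under fluorescence microscopy, 300 cells per sample were scored, with condensed or fragmented nuclei counted as apoptotic.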

HeLa [15] = experiment: Induction of apoptosis in human HeLa cells at 24 uM after 48 hrs; type: functional; method in brief: as §3
HCT-116 [16] = experiment: Induction of apoptosis in human HCT116 cells at 10 uM after 24 hrs; type: functional; method in brief: as §3
HCT-116 [17] = experiment: Induction of apoptosis in human HCT116 cells at 10 uM after 48 hrs; type: functional; method in brief: as §3
HeLa [18] = experiment: Cell cycle arrest in human HeLa cells assessed as accumulation at G0/G1 phase at 24 uM after 24 hrs; type: functional; method in brief: as §1
HeLa [19] = experiment: Cell cycle arrest in human HeLa cells assessed as accumulation at G0/G1 phase at 24 uM after 48 hrs; type: functional; method in brief: as §1
HCT-116 [20] = experiment: Cell cycle arrest in human HCT116 cells assessed as accumulation at G0/G1 phase at 10 uM after 24 hrs; type: functional
Method in brief: (§4)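 Adherent plus floating cells (5 · 10^5) collected 24 or 48 h after treatment, fixed in cold 70% ethanol at −20 °C overnight, washed in PBS. RNase A (100 µg/mL) and propidium iodide (20 µg/mL) in Vindelov's solution, 30 min at RT. Flow cytometry with 488 nm excitation, emission 585 ± 21 nm; % cells per cycle phase from DNA content histograms.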

HCT-116 [21] = experiment: Cell cycle arrest in human HCT116 cells assessed as accumulation at G0/G1 phase at 10 uM after 48 hrs; type: functional; method in brief: as §4
HeLa [22] = experiment: Cell cycle arrest in human HeLa cells assessed as accumulation at S phase at 24 uM after 24 hrs; type: functional; method in brief: as §1
HeLa [23] = experiment: Cell cycle arrest in human HeLa cells assessed as accumulation at S phase at 24 uM after 48 hrs; type: functional; method in brief: as §1
HCT-116 [24] = experiment: Cell cycle arrest in human HCT116 cells assessed as accumulation at S phase at 10 uM after 24 hrs; type: functional; method in brief: as §1
HCT-116 [25] = experiment: Cell cycle arrest in human HCT116 cells assessed as accumulation at S phase at 10 uM after 48 hrs; type: functional; method in brief: as §1
HeLa [26] = experiment: Cell cycle arrest in human HeLa cells assessed as accumulation at G2/M phase at 24 uM after 24 hrs; type: functional; method in brief: as §1
HeLa [27] = experiment: Cell cycle arrest in human HeLa cells assessed as accumulation at G2/M phase at 24 uM after 48 hrs; type: functional; method in brief: as §1
HCT-116 [28] = experiment: Cell cycle arrest in human HCT116 cells assessed as accumulation at G2/M phase at 10 uM after 24 hrs; type: functional; method in brief: as §1

In the case of `Nc1ccc2cc3ccc(N)cc3nc2c1`, the K (DNA [1]) is reported as 7.95 ×10⁵ /M.
With `CCCNC(=O)Nc1ccc2cc3ccc(NC(=O)NCCC)cc3nc2c1.Cl` the Activity (HCT-116 [2]) was 15.11%, the K (DNA [1]) was 3.8 ×10⁵ /M and the Activity (DNA [3]) was “Active”. It also gave an IC50 (HeLa [4]) of 23.9 µM, an IC50 (HeLa [5]) of 29.3 µM and an IC50 (HCT-116 [6]) of 10.3 µM. For the same molecule, the IC50 (HCT-116 [7]) was 61.5 µM, the Activity (HeLa [8]) was 3.84% and the Activity (HeLa [9]) was 91.36%. For the same molecule, the Activity (HeLa [9]; in the assay text read “after 48 hrs” for “after 24 hrs”) was 89.95%, the Activity (HCT-116 [10]) was 5.48% and the Activity (HCT-116 [11]) was 86.16%. For the same molecule, the Activity (HCT-116 [12]) was 4.34%, the Activity (HCT-116 [13]) was 71.3% and the Activity (HeLa [14]) was 0.89%. The Activity (HeLa [15]) was 1%, the Activity (HCT-116 [16]) was 2.22% and the Activity (HCT-116 [17]) was 2.89%. The Activity (HeLa [18]) was 62.48%, the Activity (HeLa [19]) was 72.81% and the Activity (HCT-116 [20]) was 45.07%. The Activity (HCT-116 [21]) was 57.74%, the Activity (HeLa [22]) was 24.12% and the Activity (HeLa [23]) was 17.12%. The Activity (HCT-116 [24]) was 35.8%, the Activity (HCT-116 [25]) was 27.16% and the Activity (HeLa [26]) was 13.4%. For the same molecule, the Activity (HeLa [27]) was 10.06% and the Activity (HCT-116 [28]) was 19.14%.
